Some results are limits rather than exact numbers.

Data set [1] concerns NF-κB. Format: cell-based, human. As to conditions: Homo sapiens, SW1353, read-out: NF-κB IC50. An outline of the steps: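 SW1353 cells were grown in DMEM/F12 with 10% FBS and electroporated with an NF-κB luciferase plasmid (50 μg/mL; 160 V, one 70-ms pulse). They were plated at 1.25 × 10⁵ cells/well for 24 h. […] Parthenolide was the reference; Sp-1 served as control factor.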

Data set [2] in a line: In vitro cytotoxicity, Neutral Red assay. Format: cell-based. As to conditions: pig, LLC-PK11 pig kidney epithelial cells. The procedure, abridged: (§1)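 Cells were kept in RPMI-1640 with 10% bovine calf serum and amikacin 60 mg/L at 37 °C, 5% CO₂. They were seeded at 25,000 cells/well and grown 24 h, then exposed 48 h to test compound diluted in serum-free medium, tested up to 25 μg/ml. Viability was read by Neutral Red, as % decrease versus vehicle. IC50 came from dose curves, in triplicate, with doxorubicin as reference.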

Data set [3] is described as follows: In vitro cytotoxicity, Neutral Red assay. Format: cell-based. Conditions: African green monkey, Vero cells (kidney fibroblasts). An outline of the steps:
as §1

Data set [4] can be described thus: In vitro cytotoxicity, Neutral Red assay. As to conditions: human, SK-OV-3 ovary carcinoma cells. Format: cell-based. The procedure, abridged:
(§2)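 Cells grown in RPMI-1640 with 10% bovine calf serum and amikacin (60 mg/L), 37°C, 5% CO₂, 95% humidity. Seeded at 25,000 cells/well, grown 24 h. Test samples diluted in serum-free medium, exposure 48 h. Viable cells counted by Neutral Red uptake; % viability loss against vehicle control. IC50 from dose curves, triplicate, means reported.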

The nature of data set [5]: In vitro cytotoxicity, Neutral Red assay. Format: cell-based. Conditions: human, BT-549 breast ductal carcinoma cells. An outline of the steps: as §1
Data set [6] in a line: In vitro cytotoxicity, Neutral Red assay. Format: cell-based. As to conditions: human, KB oral epidermal carcinoma cells. The procedure, abridged:
as §2

Data set [7] can be described thus: In vitro cytotoxicity, Neutral Red assay. Type of data set: cell-based. Conditions: human, SK-MEL malignant melanoma cells. An outline of the steps:
as §1

The conditions of data set [8]: cited from earlier work.
The target in data set [9] is iNOS (Mus musculus, UniProt P29477). Nature of the data set: iNOS inhibitory assay in LPS-induced mouse macrophages. Type of data set: cell-based. As to conditions: LPS-induced RAW264.7 macrophages.

For the molecule `O=c1oc2ccccc2n1CCCCN1CCN(CCn2c(=O)oc3ccccc32)CC1` [Compound 5c, 3-(2-(4-(4-(2-oxobenzo[d]oxazol-3(2H)-yl)butyl)piperazin-1-yl)ethyl)benzo[d]oxazol-2(3H)-one], the IC50 – broadly, the concentration that gives 50% inhibition – in data set [1] is over 25 µg/mL. Further, the IC50 at 48 h in [2], in data set [3], in data set [4], in [5], in data set [6] and in data set [7] was over 25 µg/mL each time.
Take `O=C(c1ccccc1)c1ccc2[nH]c(=O)sc2c1` [Compound S-14080]: the “anti-inflammatory and antinociceptive activities (in words)” value in data set [8] is “superior to acetylsalicylic acid and equivalent to glafenine”.
As for `O=c1sc2ccccc2n1CCCCN1CCN(CCCCn2c(=O)sc3ccccc32)CC1` [Compound 3f, 3,3′-(piperazine-1,4-diylbis(butane-4,1-diyl))bis(benzo[d]thiazol-2(3H)-one)], the “iNOS inhibitory activity (in words)” value in data set [9] is “no activity”. The half-inhibitory concentration (IC50) at 48 h in data set [2], in [3], in [4], in [5], in data set [6] and in data set [7] was over 25 µg/mL throughout.
On to `O=c1oc2ccccc2n1CCCN1CCN(CCn2c(=O)oc3ccccc32)CC1` [Compound 5a, 3-(3-(4-(2-(2-oxobenzo[d]oxazol-3(2H)-yl)ethyl)piperazin-1-yl)propyl)benzo[d]oxazol-2(3H)-one], for which the half-maximal inhibitory concentration (IC50) in data set [1] was over 25 µg/mL. Also, the IC50 at 48 h in data set [2], in data set [3], in data set [4], in [5], in data set [6] and in [7] was over 25 µg/mL throughout.
For `O=c1oc2ccccc2n1CCCCN1CCN(CCCCn2c(=O)oc3ccccc32)CC1` [Compound 3e, 3,3′-(piperazine-1,4-diylbis(butane-4,1-diyl))bis(benzo[d]oxazol-2(3H)-one)], the “iNOS inhibitory activity (in words)” value in [9] is listed as “no activity”. Besides, the IC50 in data set [1] was over 25 µg/mL. The half-maximal inhibitory concentration (IC50) at 48 h in data set [2], in data set [3], in data set [4], in data set [5], in [6] and in data set [7] was over 25 µg/mL throughout.
Regarding `O=c1sc2ccccc2n1CCCN1CCN(CCCn2c(=O)sc3ccccc32)CC1` [Compound 3d, 3,3′-(piperazine-1,4-diylbis(propane-3,1-diyl))bis(benzo[d]thiazol-2(3H)-one)], the half-inhibitory concentration (IC50) in data set [1] is over 25 µg/mL. The IC50 at 48 h in data set [3], in [4], in data set [5], in data set [6] and in [7] was over 25 µg/mL each time.
In the case of `O=c1sc2ccccc2n1CCCN1CCN(CCn2c(=O)sc3ccccc32)CC1` [Compound 5b, 3-(3-(4-(2-(2-oxobenzo[d]thiazol-3(2H)-yl)ethyl)piperazin-1-yl)propyl)benzo[d]thiazol-2(3H)-one], in data set [1], the IC50 is over 25 µg/mL. Moreover, the IC50 at 48 h in [3], in [4], in data set [5], in data set [6] and in [7] was over 25 µg/mL throughout.
Turning to `O=c1oc2ccccc2n1CCN1CCN(CCn2c(=O)oc3ccccc32)CC1` [Compound 3a, 3,3′-(piperazine-1,4-diylbis(ethane-2,1-diyl))bis(benzo[d]oxazol-2(3H)-one)], the IC50 in data set [1] was over 25 µg/mL. For the same molecule, the IC50 at 48 h in [2], in data set [3], in data set [4], in data set [5], in [6] and in data set [7] was over 25 µg/mL throughout.
In the case of `O=c1oc2ccccc2n1CCCCCCN1CCN(CCCn2c(=O)oc3ccccc32)CC1` [Compound 5m, 3-(3-(4-(6-(2-oxobenzo[d]oxazol-3(2H)-yl)hexyl)piperazin-1-yl)propyl)benzo[d]oxazol-2(3H)-one], the half-maximal inhibitory concentration (IC50) in [1] was over 25 µg/mL. In addition, the IC50 at 48 h in [2], in data set [3], in [4], in [5], in [6] and in data set [7] was over 25 µg/mL in each case.
Regarding `O=c1oc2ccccc2n1CCCCCN1CCN(CCCCn2c(=O)oc3ccccc32)CC1` [Compound 5o, 3-(5-(4-(4-(2-oxobenzo[d]oxazol-3(2H)-yl)butyl)piperazin-1-yl)pentyl)benzo[d]oxazol-2(3H)-one], the IC50 in [1] was over 25 µg/mL. Moreover, the IC50 at 48 h in [2], in [4], in [5], in data set [6] and in [7] was over 25 µg/mL each time.
With `O=c1sc2ccccc2n1CCN1CCN(CCn2c(=O)sc3ccccc32)CC1` [Compound 3b, 3,3′-(2,2′-(piperazine-1,4-diyl)bis(ethane-2,1-diyl))dibenzo[d]thaizol-2(3H)-one], the IC50 in data set [1] was over 25 µg/mL. The IC50 at 48 h in data set [2], in data set [3], in [4], in data set [5], in data set [6] and in data set [7] was over 25 µg/mL throughout.
Take `O=c1sc2ccccc2n1CCCCN1CCN(CCn2c(=O)sc3ccccc32)CC1` [Compound 5d, 3-(2-(4-(4-(2-oxobenzo[d]thiazol-3(2H)-yl)butyl)piperazin-1-yl)ethyl)benzo[d]thiazol-2(3H)-one]: in data set [1], the IC50 is over 25 µg/mL. In addition, the IC50 at 48 h in [2], in data set [3], in [4], in data set [5], in [6] and in [7] was over 25 µg/mL throughout.
